Assay [1] deals with Serine/threonine-protein kinase N2 (Homo sapiens, UniProt Q16513). The assay is described as follows: Inhibition of PKN2 by Caliper mobility shift assay. The gist of the method: (§1)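 Caliper mobility shift kinase assay with phosphorylation of a substrate; IC50 derived from two independent experiments.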
Assay [2] concerns the target Tyrosine-protein kinase receptor UFO (Homo sapiens, UniProt P30530). The assay is described as follows: Inhibition of Axl by TR-FRET based LanthaScreen assay. The gist of the method: (§2)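 TR-FRET LanthaScreen kinase assay with phosphorylation of a substrate; FGFR3 used as the K651E mutant. IC50 derived from two independent experiments; for some compounds, ALK and cKIT values are averages ± SDs of three independent experiments.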

In a further assay the target is Ephrin type-A receptor 4 (Homo sapiens, UniProt P54764). The assay is described as follows: Inhibition of EPHA4 by TR-FRET based LanthaScreen assay. The gist of the method:
as §2

The target of assay [3] is Tyrosine-protein kinase JAK3 (Homo sapiens, UniProt P52333). The assay is described as follows: Inhibition of JAK3 by Caliper mobility shift assay. Summed up: as §1
For assay [4], the target named is cAMP-dependent protein kinase catalytic subunit alpha (Homo sapiens, UniProt P17612). The assay is described as follows: Inhibition of PKAalpha by Caliper mobility shift assay.
The target in assay [5] is ALK tyrosine kinase receptor (Homo sapiens, UniProt Q9UM73). The assay is described as follows: Inhibition of ALK by TR-FRET based LanthaScreen assay. The gist of the method:
as §2

For assay [6], the target named is Mitogen-activated protein kinase 14 (Homo sapiens, UniProt Q16539). The assay is described as follows: Inhibition of p38alpha by Caliper mobility shift assay. The gist of the method:
(§3)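 Caliper microfluidic mobility shift readout of substrate phosphorylation, run per the group's earlier kinase protocol. IC50 taken from two independent experiments.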

In assay [7] the target is Tyrosine-protein kinase ZAP-70 (Homo sapiens, UniProt P43403). The assay is described as follows: Inhibition of ZAP70 by TR-FRET based LanthaScreen assay. The gist of the method:
as §2

Assay [8] addresses Receptor tyrosine-protein kinase erbB-2 (Homo sapiens, UniProt P04626). The assay is described as follows: Inhibition of HER2 by TR-FRET based LanthaScreen assay. Summed up:
as §2

In the next assay the target is Aurora kinase A (Homo sapiens, UniProt O14965). The assay is described as follows: Inhibition of Aurora A kinase by Caliper mobility shift assay. The gist of the method: as §1
Assay [9] concerns the target Proto-oncogene tyrosine-protein kinase receptor Ret (Homo sapiens, UniProt P07949). The assay is described as follows: Inhibition of RET by TR-FRET based LanthaScreen assay. Summed up:
as §2

For assay [10], the target named is Insulin-like growth factor 1 receptor (Homo sapiens, UniProt P08069). The assay is described as follows: Inhibition of IGF1R by TR-FRET based LanthaScreen assay. The gist of the method: as §2
In the next assay the target is Ephrin type-B receptor 4 (Homo sapiens, UniProt P54760). The assay is described as follows: Inhibition of EPHB4 by TR-FRET based LanthaScreen assay. Summed up:
as §2

The target in assay [11] is 3-phosphoinositide-dependent protein kinase 1 (Homo sapiens) (UniProt O15530). The assay is described as follows: Inhibition of PDK1 by Caliper mobility shift assay.
The target in the next assay is Insulin receptor (Homo sapiens, UniProt P06213). The assay is described as follows: Inhibition of INSR by TR-FRET based LanthaScreen assay. Summed up: as §2
Assay [12] deals with Glycogen synthase kinase-3 beta (Homo sapiens, UniProt P49841). The assay is described as follows: Inhibition of GSK3-beta by TR-FRET based LanthaScreen assay. The gist of the method:
as §2

Assay [13] deals with Hepatocyte growth factor receptor (Homo sapiens, UniProt P08581). The assay is described as follows: Inhibition of HGFR by TR-FRET based LanthaScreen assay. Summed up: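 LanthaScreen TR-FRET kinase format, run per the group's earlier protocol. IC50 from two independent experiments; for some compounds, PDGFRα and VEGFR2 values are means ± SD of three independent runs. The FGFR3 used was the K651E mutant.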

The target in assay [14] is Cyclin-dependent kinase 2 (Homo sapiens, UniProt P24941). The assay is described as follows: Inhibition of CDK2A by Caliper mobility shift assay. The gist of the method: as §3
In assay [15] the target is Serine/threonine-protein kinase N1 (Homo sapiens, UniProt Q16512). The assay is described as follows: Inhibition of PKN1 by Caliper mobility shift assay. The gist of the method: as §1
Assay [16] concerns the target Tyrosine-protein kinase JAK2 (Homo sapiens, UniProt O60674). The assay is described as follows: Inhibition of JAK2 by TR-FRET based LanthaScreen assay.
In assay [17] the target is Fibroblast growth factor receptor 3 (Homo sapiens, UniProt P22607). The assay is described as follows: Inhibition of FGFR3 by TR-FRET based LanthaScreen assay. Summed up: as §2
The target of assay [18] is Rho-associated protein kinase 2 (Homo sapiens, UniProt O75116). The assay is described as follows: Inhibition of ROCK2 by Caliper mobility shift assay. The gist of the method: as §1
For assay [19], the target named is Tyrosine-protein kinase JAK1 (Homo sapiens, UniProt P23458). The assay is described as follows: Inhibition of JAK1 by TR-FRET based LanthaScreen assay.

Structures are written as SMILES.

Chain of Rho-associated protein kinase 2 (O75116 whole entry): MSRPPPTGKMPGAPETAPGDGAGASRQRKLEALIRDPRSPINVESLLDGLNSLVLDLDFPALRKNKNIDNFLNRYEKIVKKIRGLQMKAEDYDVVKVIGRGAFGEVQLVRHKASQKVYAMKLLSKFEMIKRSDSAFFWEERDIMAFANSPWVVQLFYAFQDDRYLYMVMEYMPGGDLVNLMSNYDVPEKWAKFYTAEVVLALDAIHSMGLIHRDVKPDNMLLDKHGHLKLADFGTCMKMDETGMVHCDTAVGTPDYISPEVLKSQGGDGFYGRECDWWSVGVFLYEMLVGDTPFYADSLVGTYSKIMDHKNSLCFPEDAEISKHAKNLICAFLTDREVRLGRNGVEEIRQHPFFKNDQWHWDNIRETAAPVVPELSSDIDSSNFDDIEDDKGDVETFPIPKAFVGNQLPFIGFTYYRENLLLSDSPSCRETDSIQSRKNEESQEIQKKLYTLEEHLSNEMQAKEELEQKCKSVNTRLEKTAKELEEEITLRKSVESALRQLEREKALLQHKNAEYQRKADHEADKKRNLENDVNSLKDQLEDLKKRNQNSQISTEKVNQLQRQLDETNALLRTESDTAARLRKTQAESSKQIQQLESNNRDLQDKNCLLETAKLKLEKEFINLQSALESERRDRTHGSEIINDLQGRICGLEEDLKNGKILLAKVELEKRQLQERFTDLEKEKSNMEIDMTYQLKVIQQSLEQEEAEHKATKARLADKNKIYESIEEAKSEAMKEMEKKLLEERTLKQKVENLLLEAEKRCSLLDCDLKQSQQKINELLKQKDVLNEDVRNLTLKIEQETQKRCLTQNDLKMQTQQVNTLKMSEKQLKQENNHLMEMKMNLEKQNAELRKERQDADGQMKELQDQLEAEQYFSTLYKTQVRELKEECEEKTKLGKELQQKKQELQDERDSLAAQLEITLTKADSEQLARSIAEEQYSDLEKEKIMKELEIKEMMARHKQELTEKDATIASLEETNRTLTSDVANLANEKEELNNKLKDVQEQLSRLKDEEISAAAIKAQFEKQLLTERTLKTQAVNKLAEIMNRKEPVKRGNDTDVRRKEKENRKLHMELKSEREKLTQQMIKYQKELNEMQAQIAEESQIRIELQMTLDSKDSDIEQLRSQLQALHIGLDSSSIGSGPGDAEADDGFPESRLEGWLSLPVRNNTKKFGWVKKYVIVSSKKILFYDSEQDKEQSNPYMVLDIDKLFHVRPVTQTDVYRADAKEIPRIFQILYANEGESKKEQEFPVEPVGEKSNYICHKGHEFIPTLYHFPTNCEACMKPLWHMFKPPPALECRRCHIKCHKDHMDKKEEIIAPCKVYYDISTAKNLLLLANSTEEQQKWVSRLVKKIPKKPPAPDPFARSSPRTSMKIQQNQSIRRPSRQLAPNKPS
Chain of Tyrosine-protein kinase receptor UFO (P30530 whole entry): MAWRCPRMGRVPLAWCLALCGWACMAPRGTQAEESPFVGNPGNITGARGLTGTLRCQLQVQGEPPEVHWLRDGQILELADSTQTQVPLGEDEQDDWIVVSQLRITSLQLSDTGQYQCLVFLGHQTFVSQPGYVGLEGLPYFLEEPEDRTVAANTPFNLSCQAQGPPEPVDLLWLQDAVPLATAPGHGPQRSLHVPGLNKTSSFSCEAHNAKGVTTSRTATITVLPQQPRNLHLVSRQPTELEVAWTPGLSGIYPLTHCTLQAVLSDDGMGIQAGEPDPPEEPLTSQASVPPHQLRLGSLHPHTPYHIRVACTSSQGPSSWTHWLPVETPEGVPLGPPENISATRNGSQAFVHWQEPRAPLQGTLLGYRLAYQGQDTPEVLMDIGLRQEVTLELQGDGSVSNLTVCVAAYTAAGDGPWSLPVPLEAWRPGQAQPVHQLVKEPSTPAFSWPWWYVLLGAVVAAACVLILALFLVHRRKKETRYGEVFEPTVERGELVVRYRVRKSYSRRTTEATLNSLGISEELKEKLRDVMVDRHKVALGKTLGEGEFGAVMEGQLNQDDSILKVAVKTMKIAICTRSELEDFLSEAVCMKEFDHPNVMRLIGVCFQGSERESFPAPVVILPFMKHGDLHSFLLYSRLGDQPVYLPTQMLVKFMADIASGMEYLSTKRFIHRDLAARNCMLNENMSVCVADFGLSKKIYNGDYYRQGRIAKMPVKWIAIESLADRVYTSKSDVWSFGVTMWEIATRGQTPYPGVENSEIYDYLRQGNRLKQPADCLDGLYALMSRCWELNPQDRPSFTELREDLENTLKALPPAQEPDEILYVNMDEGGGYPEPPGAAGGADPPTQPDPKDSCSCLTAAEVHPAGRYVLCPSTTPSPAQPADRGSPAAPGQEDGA
Chain of Proto-oncogene tyrosine-protein kinase receptor Ret (P07949 whole entry): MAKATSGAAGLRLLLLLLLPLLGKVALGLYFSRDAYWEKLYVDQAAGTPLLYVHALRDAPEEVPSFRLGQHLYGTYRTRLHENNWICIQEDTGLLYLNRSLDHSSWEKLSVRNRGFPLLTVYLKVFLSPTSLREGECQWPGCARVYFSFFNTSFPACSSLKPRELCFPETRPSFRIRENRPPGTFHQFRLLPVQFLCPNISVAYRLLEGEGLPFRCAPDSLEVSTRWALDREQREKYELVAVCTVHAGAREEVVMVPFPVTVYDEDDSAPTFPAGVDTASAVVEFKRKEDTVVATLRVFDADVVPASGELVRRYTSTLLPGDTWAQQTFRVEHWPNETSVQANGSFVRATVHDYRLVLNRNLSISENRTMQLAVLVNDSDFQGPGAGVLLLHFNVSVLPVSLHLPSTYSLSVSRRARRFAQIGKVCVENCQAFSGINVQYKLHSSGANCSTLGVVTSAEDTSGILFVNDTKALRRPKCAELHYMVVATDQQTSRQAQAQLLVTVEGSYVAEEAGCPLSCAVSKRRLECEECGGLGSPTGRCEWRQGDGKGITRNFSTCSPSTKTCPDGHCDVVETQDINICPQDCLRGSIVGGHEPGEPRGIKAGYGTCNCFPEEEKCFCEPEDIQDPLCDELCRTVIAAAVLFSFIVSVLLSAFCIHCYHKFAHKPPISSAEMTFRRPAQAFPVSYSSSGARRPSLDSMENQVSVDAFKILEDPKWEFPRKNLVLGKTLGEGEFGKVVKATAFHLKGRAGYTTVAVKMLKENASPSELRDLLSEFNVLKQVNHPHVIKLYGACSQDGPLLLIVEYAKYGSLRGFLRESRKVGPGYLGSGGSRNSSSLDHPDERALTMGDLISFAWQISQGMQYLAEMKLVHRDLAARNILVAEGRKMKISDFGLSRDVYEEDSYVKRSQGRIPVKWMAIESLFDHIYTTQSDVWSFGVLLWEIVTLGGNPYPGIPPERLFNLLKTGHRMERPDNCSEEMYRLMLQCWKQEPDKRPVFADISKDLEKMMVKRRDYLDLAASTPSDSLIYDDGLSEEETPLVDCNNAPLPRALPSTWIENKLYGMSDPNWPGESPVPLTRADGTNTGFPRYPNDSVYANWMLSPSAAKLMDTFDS
Chain of Tyrosine-protein kinase JAK1 (P23458 whole entry): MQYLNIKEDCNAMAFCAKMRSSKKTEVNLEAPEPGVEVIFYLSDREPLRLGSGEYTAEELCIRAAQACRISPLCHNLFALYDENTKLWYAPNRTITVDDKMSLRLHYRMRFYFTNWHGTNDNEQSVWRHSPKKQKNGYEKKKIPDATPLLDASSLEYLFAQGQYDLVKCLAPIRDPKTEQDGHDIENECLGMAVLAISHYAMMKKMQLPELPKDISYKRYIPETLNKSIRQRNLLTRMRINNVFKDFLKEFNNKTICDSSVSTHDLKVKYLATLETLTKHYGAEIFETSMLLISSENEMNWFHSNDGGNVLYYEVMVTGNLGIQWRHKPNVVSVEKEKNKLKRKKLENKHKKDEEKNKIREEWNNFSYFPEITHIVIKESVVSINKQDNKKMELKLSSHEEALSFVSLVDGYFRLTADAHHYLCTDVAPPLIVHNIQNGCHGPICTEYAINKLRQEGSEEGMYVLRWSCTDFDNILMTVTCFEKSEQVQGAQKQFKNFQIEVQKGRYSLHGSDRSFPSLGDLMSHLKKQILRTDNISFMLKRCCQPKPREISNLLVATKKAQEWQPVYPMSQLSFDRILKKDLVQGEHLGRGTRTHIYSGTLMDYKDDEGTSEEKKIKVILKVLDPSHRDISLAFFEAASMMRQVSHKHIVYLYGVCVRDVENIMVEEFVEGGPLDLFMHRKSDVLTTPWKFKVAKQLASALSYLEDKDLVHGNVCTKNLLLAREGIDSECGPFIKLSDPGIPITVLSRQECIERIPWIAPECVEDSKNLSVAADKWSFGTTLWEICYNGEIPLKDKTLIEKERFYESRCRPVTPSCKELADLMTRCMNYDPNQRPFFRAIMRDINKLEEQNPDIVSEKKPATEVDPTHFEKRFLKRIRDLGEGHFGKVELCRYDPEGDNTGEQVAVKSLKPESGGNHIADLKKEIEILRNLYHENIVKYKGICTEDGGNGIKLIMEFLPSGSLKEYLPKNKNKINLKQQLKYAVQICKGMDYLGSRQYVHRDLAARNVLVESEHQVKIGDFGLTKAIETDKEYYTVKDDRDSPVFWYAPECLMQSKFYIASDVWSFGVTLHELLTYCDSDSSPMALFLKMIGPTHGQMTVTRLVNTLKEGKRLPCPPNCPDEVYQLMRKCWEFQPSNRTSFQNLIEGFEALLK
Chain of Aurora kinase A (O14965 whole entry): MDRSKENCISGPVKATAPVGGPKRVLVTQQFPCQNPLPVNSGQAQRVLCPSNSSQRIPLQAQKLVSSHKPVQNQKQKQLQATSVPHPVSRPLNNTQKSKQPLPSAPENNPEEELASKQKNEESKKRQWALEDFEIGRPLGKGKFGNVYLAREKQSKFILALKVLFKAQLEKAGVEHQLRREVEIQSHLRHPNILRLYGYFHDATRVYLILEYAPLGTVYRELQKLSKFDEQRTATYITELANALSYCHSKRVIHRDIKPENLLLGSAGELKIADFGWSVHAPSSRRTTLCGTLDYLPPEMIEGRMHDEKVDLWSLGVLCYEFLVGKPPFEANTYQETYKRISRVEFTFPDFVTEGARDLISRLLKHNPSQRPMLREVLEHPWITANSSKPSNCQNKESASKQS

For the compound `COc1cc(O)c2c(c1)CCCC(=O)C(=O)C(O)CCC[C@H](C)OC2=O` (stereo partly drawn) [L-783277], the IC50 in [1] was over 10 µM; in [2], over 10 µM; against Ephrin type-A receptor 4 it was over 10 µM; in assay [3] it was over 10 µM; in assay [4] it was over 10 µM; in assay [5], 0.763 µM. In addition, the IC50 (in assay [6]; in assay [7]; in assay [8]; on Aurora kinase A; in [9]; in assay [10]) was over 10 µM throughout. The IC50 (on Ephrin type-B receptor 4; in assay [11]; at Insulin receptor; in assay [12]; in assay [13]; in assay [14]) was over 10 µM throughout. The IC50 in assay [15], in assay [16], in assay [17], in [18] and in assay [19] was over 10 µM each time.

The record behind these values is BindingDB's records for doi:10.1021/ml1001807 (2011).
